Here are results for five compounds from publication PMC11455621 (Structure (London, England : 1993), 2024).

Substitutions are numbered along the chain they refer to.

One assay has as its target T1, HsFN3K WT (Homo sapiens, UniProt Q9H479).
T1 sequence (Q9H479 1-309): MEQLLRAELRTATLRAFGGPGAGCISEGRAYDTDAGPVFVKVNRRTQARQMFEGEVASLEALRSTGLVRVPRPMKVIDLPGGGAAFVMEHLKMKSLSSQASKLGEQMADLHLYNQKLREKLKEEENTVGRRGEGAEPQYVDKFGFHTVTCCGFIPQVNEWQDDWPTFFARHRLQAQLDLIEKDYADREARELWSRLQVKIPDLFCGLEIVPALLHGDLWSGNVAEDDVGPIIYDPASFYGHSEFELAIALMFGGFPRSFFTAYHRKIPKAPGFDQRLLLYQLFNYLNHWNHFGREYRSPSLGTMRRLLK
Description: Direct substrate phosphorylation assay. Format: biochemical. Particulars: glycated lysozyme 2mg/mL, 1 hour at 25°C (Figure S6D). The method in brief:
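Lysozyme glycated with ribose or glucose (1:1 molar, 3 or 28 days, 50°C). Reaction: 10 or 20 μM FN3K, 2 mg/mL glycated lysozyme, 5 mM HEPES pH 7, 5 mM MgCl2, 100 μM ATP, 1 h at 25°C. Quenched in Laemmli dye, run on SDS-PAGE, fixed in methanol/acetic acid. Stained with Pro-Q Diamond, destained in acetonitrile/sodium acetate pH 4, imaged at 602 nm […]. Coomassie restain for loading.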

In assay [1] the target is T2, HsFN3K (Homo sapiens, UniProt Q9H479).
T2 sequence (Q9H479 1-309): T1 sequence (Q9H479 1-309)
Description: Differential scanning fluorimetry. As to conditions: DSF; for Tm increase versus HsFN3K alone: single ligand 250 μM. The format is binding. On the technique in general: In DSF a fluorescence change marks the thermal transition of the protein.

Assay [2] deals with human Fructosamine-3-kinase (HsFN3K) (human) (UniProt Q9H479). The assay is described as follows: SEC.
Assay [3] has the same target. Description: intact protein LC-MS.
Assay [4] deals with T3, HsFN3K D234A (Homo sapiens, UniProt Q9H479, D234A).
T3 sequence (Q9H479 1-309 D234A): T1 sequence (Q9H479 1-309) with D234A
Description: Microscale thermophoresis. The format is binding. Particulars: MST. (In MST a laser heats a spot of the sample, and binding alters the fluorescence response.)

For assay [5], the target named is T4, HsFN3K H291A (Homo sapiens, UniProt Q9H479, H291A).
T4 sequence (Q9H479 1-309 H291A): T1 sequence (Q9H479 1-309) with H291A
The assay is described as follows: Differential scanning fluorimetry. The format is binding. Particulars: DSF.

A further assay deals with T5, HsFN3K W219A (Homo sapiens, UniProt Q9H479, W219A).
T5 sequence (Q9H479 1-309 W219A): T1 sequence (Q9H479 1-309) with W219A
Description: Differential scanning fluorimetry. The format is binding. As to conditions: DSF.

Assay [6] has as its target T6, HsFN3K D217A (Homo sapiens, UniProt Q9H479, D217A).
T6 sequence (Q9H479 1-309 D217A): T1 sequence (Q9H479 1-309) with D217A
The assay is described as follows: Differential scanning fluorimetry. The format is binding. Particulars: DSF.

Assay [7] concerns the target T6, HsFN3K D217A. Description: Microscale thermophoresis. Format: binding.
The target in assay [8] is T3, HsFN3K D234A. The assay is described as follows: Differential scanning fluorimetry. Format: binding. Particulars: DSF.
Assay [9] has as its target T2, HsFN3K. The assay is described as follows: Microscale thermophoresis. The format is binding. Particulars: MST.
In assay [10] the target is T7, HsFN3K H288A (Homo sapiens, UniProt Q9H479, H288A).
T7 sequence (Q9H479 1-309 H288A): T1 sequence (Q9H479 1-309) with H288A
Description: Differential scanning fluorimetry. Particulars: DSF. Format: binding.

Assay [11] addresses T7, HsFN3K H288A. Description: ADP-Glo kinase kinetics, HsFN3K H288A. Format: biochemical. Particulars: H288A mutant vs WT HsFN3K. Put shortly: (§1)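 E. coli BL21(DE3)-expressed human FN3K, MBP-His6 tag removed by TEV, at 0.5 μM. Reaction: 200 μM ATP, 10 mM MgCl2, 0–100 μM DMF, room temperature. Time points quenched with ADP-Glo reagent (40 min), then detection reagent (40 min). Luminescence converted to ADP by ATP-to-ADP conversion curves. v0 taken from the linear slope, then Michaelis–Menten fit. SEM from ≥2 independent experiments.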
On the technique in general: ADP-Glo turns the ADP formed in a reaction into a luminescent signal.

For assay [12], the target named is T4, HsFN3K H291A. Description: ADP-Glo kinase kinetics, HsFN3K H291A. The format is biochemical. As to conditions: H291A mutant vs WT HsFN3K. Put shortly:
as §1

The term stoichiometry N denotes a count of units in the complex or per binding partner. The Kd is a measure of binding affinity in units of concentration.

“glycated lysozyme: crystallization grade lysozyme incubated with ribose or glucose; protein substrate of FN3K”: the substrate phosphorylation result in the assay with HsFN3K WT was “able to phosphorylate”.
`Nc1ncnc2c1ncn2[C@@H]1O[C@H](COP(=O)(O)OP(=O)(O)NP(=O)(O)O)[C@@H](O)[C@H]1O` [AMP-PNP, adenylyl-imidodiphosphate]: the “binding of ATP mimetic” value on HsFN3K [1] (HsFN3K WT (Figure S7)) was “readily bound to HsFN3K”.
For “human Fructosamine-3-kinase (HsFN3K) (from UniProt Q9H479 1-309) (enzyme)”, the stoichiometry N in assay [2] and in assay [3] was 2 each time.
As to `Nc1ncnc2c1ncn2[C@@H]1O[C@H](COP(=O)(O)OP(=O)(O)OP(=O)([O-])[O-])[C@@H](O)[C@H]1O.[Na+].[Na+]` [ATP, Adenosine-5-triphosphate disodium salt], on HsFN3K D234A [4], the “binding of ATP and DMF” value is “impaired binding”. The ATP binding entry at HsFN3K H291A [5] and at HsFN3K H288A [10] was “retained the ability to bind ATP” in each case. Further, the “ligand binding by Tm shift” value at HsFN3K W219A and on HsFN3K D217A [6] was “retained the ability to bind ATP” each time. The Kd worked out at 3.5 ± 2.3 µM on HsFN3K D217A [7] (read-out: binding affinity (KD) for ATP, MST) and 3.9 ± 3.4 µM on HsFN3K [9] (read-out: binding affinity (KD) for ATP, fluorescently labeled HsFN3K WT, 25°C). For the same compound, on HsFN3K [1] (HsFN3K WT, ligand 250 μM, apo Tm 56.9 ± 0.7°C), the “melting temperature (Tm) with ligand” value is 63.2 ± 0.5 °C. Besides, the “Tm increase versus HsFN3K alone” value at HsFN3K [1] (HsFN3K WT) is ~ 6 °C. For the same compound, the “Tm shift in the presence of ATP or DMF individually or together” value at HsFN3K D234A [8] is on record as “no observable Tm shift”.
In the case of `O=C(CN1CCOCC1)[C@@H](O)[C@H](O)[C@H](O)CO` [DMF, 1-Deoxy-1-morpholino-fructose], the “binding of ATP and DMF” value at HsFN3K D234A [4] is given as “impaired binding”. Also, the figures for the “Tm shift on DMF binding” value at HsFN3K H291A [5] and on HsFN3K H288A [10] were 3.6 °C and 0.6 °C, respectively. Moreover, the “increase of Km for DMF versus wildtype” value at HsFN3K H288A [11] was 3 fold; at HsFN3K H291A [12], 3.5 fold. In addition, the “ligand binding by Tm shift” value on HsFN3K W219A is on record as “did not bind DMF”; on HsFN3K D217A [6], “lost binding to DMF”. Also, the “binding of DMF” value at HsFN3K D217A [7] (MST) is “lost the ability to bind DMF”. For the same compound, the “substrate (DMF) engagement in presence of AMP-PNP” value at HsFN3K [1] (HsFN3K WT, AMP-PNP instead of ATP (Figure S7)) is “prevented substrate engagement”. Further, the “melting temperature (Tm) with both ATP and DMF” value on HsFN3K [1] (HsFN3K WT, ATP+DMF 250 μM) was 65.2 ± 0.6 °C. In addition, the “Tm shift of ATP and DMF compared to ATP alone” value at HsFN3K [1] (HsFN3K WT, DMF added with ATP) was ~ 2 °C. In addition, the “Tm increase versus HsFN3K alone” value at HsFN3K [1] (HsFN3K WT) was “did not alter the Tm”. Also, the “Tm shift in the presence of ATP or DMF individually or together” value at HsFN3K D234A [8] is “no observable Tm shift”. For the same compound, the “binding of DMF in the absence of ATP” value on HsFN3K [9] (HsFN3K WT, absence of ATP) is “did not bind DMF”.
